# Experimental data from ChEMBL document CHEMBL5303300, “EUbOPEN Chemogenomics Library - Multiplex” (2023).
# Where “and” joins values, the source holds several entries; their conditions need not be identical. Equal values may be shown once.
# Tested on: U2OS
# Test: Multiplex assay against U2OS
# Type: toxicity, cell-based
# Details: human, number of replicates 2
# Procedure, shortened: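 Four dyes were applied at seeding to live cells: Hoechst33342, BioTracker Green Microtubule Cytoskeleton Dye, MitoTracker Red and Annexin V Alexa Fluor 680. Imaging after compound addition used a CQ1 microscope at 37°C and 5% CO2. CellPathfinder machine-learning gating then sorted cells into Hoechst high-intensity objects or normal cells, normal cells into healthy, pyknosed or fragmented nuclei, and pyknosed cells into mitotic or apoptotic, with tubulin, mitochondrial-mass and membrane-permeability phenotypes given as per cents of healthy-nucleus cells.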
# [1] = 12 h, 1 µM, compound concentration 1 uM
# [2] = 12 h, 10 µM, compound concentration 10 uM
# [3] = 24 h, 1 µM, compound concentration 1 uM
# [4] = 24 h, 10 µM, compound concentration 10 uM
# [5] = 48 h, 1 µM, compound concentration 1 uM
# [6] = 48 h, 10 µM, compound concentration 10 uM
structure (smiles),measurement,setting,value
CN1CCCN(C(=O)c2cccc(-c3ccc(/C=C4/C(=O)Nc5ccc(Cl)cc54)o3)c2)CC1,Population Apoptotic (%),[1],64% and 66%
same,Population Fragmented Nuclei (%),[1],9% and 10%
same,Population Healthy Nuclei (%),[1],77% and 81%
same,Population Hoechst High Intensity Objects (%),[1],0%
same,Population Membrane Permeable-Phenotype (%),[1],0%
same,Population Mitochondria Different-Phenotype (%),[1],6% and 0%
same,Population Mitotic Cells (%),[1],35% and 33%
same,Population Normal (%),[1],100%
same,Population Pyknosed Nuclei (%),[1],13% and 8%
same,Population Tubulin-Different-Phenotype (%),[1],70% and 43%
same,Population Apoptotic (%),[2],91% and 64%
same,Population Healthy Nuclei (%),[2],18% and 30%
same,Population Hoechst High Intensity Objects (%),[2],0% and 10%
same,Population Normal (%),[2],99% and 89%
same,Population Pyknosed Nuclei (%),[2],68% and 26%
same,Population Tubulin-Different-Phenotype (%),[2],100% and 56%
same,Total Cell Count,[2],142 and 58
same,Population Apoptotic (%),[3],62% and 87%
same,Population Fragmented Nuclei (%),[3],7% and 8%
same,Population Healthy Nuclei (%),[3],73%
same,Population Hoechst High Intensity Objects (%),[3],0%
same,Population Membrane Permeable-Phenotype (%),[3],6% and 2%
same,Population Mitochondria Different-Phenotype (%),[3],3% and 5%
same,Population Normal (%),[3],100%
same,Population Pyknosed Nuclei (%),[3],19% and 18%
same,Population Tubulin-Different-Phenotype (%),[3],53% and 72%
same,Population Apoptotic (%),[4],95% and 57%
same,Population Hoechst High Intensity Objects (%),[4],0% and 15%
same,Population Normal (%),[4],99% and 85%
same,Population Pyknosed Nuclei (%),[4],89% and 41%
same,Population Tubulin-Different-Phenotype (%),[4],100% and 72%
same,Total Cell Count,[4],136 and 60
same,Population Apoptotic (%),[5],77% and 90%
same,Population Fragmented Nuclei (%),[5],10%
same,Population Healthy Nuclei (%),[5],65% and 61%
same,Population Hoechst High Intensity Objects (%),[5],0%
same,Population Membrane Permeable-Phenotype (%),[5],8% and 4%
same,Population Mitochondria Different-Phenotype (%),[5],0% and 1%
same,Population Mitotic Cells (%),[5],22% and 10%
same,Population Normal (%),[5],100%
same,Population Pyknosed Nuclei (%),[5],23% and 28%
same,Population Tubulin-Different-Phenotype (%),[5],52% and 80%
same,Total Cell Count,[5],38 and 106
same,Population Apoptotic (%),[6],96% and 62%
same,Population Healthy Nuclei (%),[6],22% and 27%
same,Population Hoechst High Intensity Objects (%),[6],0% and 14%
same,Population Normal (%),[6],100% and 85%
same,Population Pyknosed Nuclei (%),[6],73% and 29%
same,Population Tubulin-Different-Phenotype (%),[6],92% and 86%
same,Total Cell Count,[6],127 and 64
COc1cc(Nc2cnc(C#N)c(O[C@H](C)CN(C)C)n2)ncc1-c1cnn(C)c1,Population Apoptotic (%),[1],100% and 59%
same,Population Healthy Nuclei (%),[1],63% and 83%
same,Population Hoechst High Intensity Objects (%),[1],0%
same,Population Mitochondria Different-Phenotype (%),[1],8% and 2%
same,Population Normal (%),[1],100%
same,Population Pyknosed Nuclei (%),[1],10% and 11%
same,Population Tubulin-Different-Phenotype (%),[1],75% and 63%
same,Population Apoptotic (%),[2],88% and 56%
same,Population Healthy Nuclei (%),[2],39% and 74%
same,Population Hoechst High Intensity Objects (%),[2],0%
same,Population Mitochondria Different-Phenotype (%),[2],6% and 8%
same,Population Normal (%),[2],100%
same,Population Pyknosed Nuclei (%),[2],21% and 15%
same,Population Tubulin-Different-Phenotype (%),[2],25% and 32%
same,Population Apoptotic (%),[3],50% and 76%
same,Population Healthy Nuclei (%),[3],67% and 86%
same,Population Hoechst High Intensity Objects (%),[3],0%
same,Population Membrane Permeable-Phenotype (%),[3],0% and 2%
same,Population Mitochondria Different-Phenotype (%),[3],0%
same,Population Mitotic Cells (%),[3],50% and 24%
same,Population Normal (%),[3],100%
same,Population Pyknosed Nuclei (%),[3],10% and 8%
same,Population Tubulin-Different-Phenotype (%),[3],81% and 72%
same,Population Apoptotic (%),[4],87% and 64%
same,Population Fragmented Nuclei (%),[4],33% and 11%
same,Population Healthy Nuclei (%),[4],37% and 67%
same,Population Hoechst High Intensity Objects (%),[4],6% and 2%
same,Population Mitochondria Different-Phenotype (%),[4],20% and 9%
same,Population Mitotic Cells (%),[4],12% and 35%
same,Population Normal (%),[4],93% and 97%
same,Population Pyknosed Nuclei (%),[4],29% and 20%
same,Population Tubulin-Different-Phenotype (%),[4],60% and 44%
same,Population Apoptotic (%),[5],66% and 62%
same,Population Healthy Nuclei (%),[5],55% and 83%
same,Population Hoechst High Intensity Objects (%),[5],0%
same,Population Membrane Permeable-Phenotype (%),[5],2%
same,Population Mitochondria Different-Phenotype (%),[5],0%
same,Population Mitotic Cells (%),[5],33% and 37%
same,Population Normal (%),[5],100% and 99%
same,Population Pyknosed Nuclei (%),[5],28% and 12%
same,Population Tubulin-Different-Phenotype (%),[5],94% and 74%
same,Population Apoptotic (%),[6],100% and 85%
same,Population Fragmented Nuclei (%),[6],31% and 20%
same,Population Healthy Nuclei (%),[6],20% and 46%
same,Population Hoechst High Intensity Objects (%),[6],3% and 0%
same,Population Membrane Permeable-Phenotype (%),[6],16% and 7%
same,Population Mitochondria Different-Phenotype (%),[6],16% and 10%
same,Population Mitotic Cells (%),[6],0% and 14%
same,Population Normal (%),[6],96% and 99%
same,Population Pyknosed Nuclei (%),[6],48% and 33%
same,Population Tubulin-Different-Phenotype (%),[6],50% and 59%
CC(C)S(=O)(=O)c1ccccc1Nc1nc(N[C@@H]2CCCN(CCCCCCCNC(=O)COc3cccc4c3C(=O)N(C3CCC(=O)N(C)C3=O)C4=O)C2)ncc1Cl (some centres not stated),Population Apoptotic (%),[1],93% and 83%
same,Population Healthy Nuclei (%),[1],34% and 71%
same,Population Hoechst High Intensity Objects (%),[1],0%
same,Population Mitochondria Different-Phenotype (%),[1],8% and 7%
same,Population Mitotic Cells (%),[1],6% and 16%
same,Population Normal (%),[1],100%
same,Population Pyknosed Nuclei (%),[1],22% and 23%
same,Population Tubulin-Different-Phenotype (%),[1],69% and 61%
same,Total Cell Count,[1],66 and 157
same,Population Apoptotic (%),[2],85% and 77%
same,Population Healthy Nuclei (%),[2],48% and 56%
same,Population Hoechst High Intensity Objects (%),[2],0% and 1%
same,Population Membrane Permeable-Phenotype (%),[2],80% and 93%
same,Population Mitochondria Different-Phenotype (%),[2],66% and 54%
same,Population Mitotic Cells (%),[2],14% and 22%
same,Population Normal (%),[2],100% and 98%
same,Population Pyknosed Nuclei (%),[2],22% and 37%
same,Population Tubulin-Different-Phenotype (%),[2],100%
same,Population Apoptotic (%),[3],85% and 89%
same,Population Fragmented Nuclei (%),[3],26% and 13%
same,Population Healthy Nuclei (%),[3],29% and 51%
same,Population Hoechst High Intensity Objects (%),[3],1% and 0%
same,Population Membrane Permeable-Phenotype (%),[3],0% and 6%
same,Population Mitochondria Different-Phenotype (%),[3],0% and 4%
same,Population Mitotic Cells (%),[3],14% and 10%
same,Population Normal (%),[3],98% and 100%
same,Population Pyknosed Nuclei (%),[3],44% and 34%
same,Population Tubulin-Different-Phenotype (%),[3],77% and 84%
same,Total Cell Count,[3],62 and 166
same,Population Apoptotic (%),[4],85% and 93%
same,Population Fragmented Nuclei (%),[4],8% and 12%
same,Population Hoechst High Intensity Objects (%),[4],0% and 1%
same,Population Membrane Permeable-Phenotype (%),[4],50% and 40%
same,Population Mitochondria Different-Phenotype (%),[4],50% and 64%
same,Population Mitotic Cells (%),[4],14% and 6%
same,Population Normal (%),[4],100% and 98%
same,Population Pyknosed Nuclei (%),[4],84% and 57%
same,Population Tubulin-Different-Phenotype (%),[4],100% and 68%
same,Population Apoptotic (%),[5],89% and 93%
same,Population Fragmented Nuclei (%),[5],19% and 13%
same,Population Healthy Nuclei (%),[5],29% and 44%
same,Population Hoechst High Intensity Objects (%),[5],0%
same,Population Membrane Permeable-Phenotype (%),[5],5% and 9%
same,Population Mitochondria Different-Phenotype (%),[5],0% and 5%
same,Population Mitotic Cells (%),[5],10% and 6%
same,Population Normal (%),[5],100% and 99%
same,Population Pyknosed Nuclei (%),[5],50% and 41%
same,Population Tubulin-Different-Phenotype (%),[5],70% and 87%
same,Population Apoptotic (%),[6],100% and 94%
same,Population Fragmented Nuclei (%),[6],9% and 10%
same,Population Healthy Nuclei (%),[6],18% and 14%
same,Population Hoechst High Intensity Objects (%),[6],4% and 3%
same,Population Membrane Permeable-Phenotype (%),[6],75% and 62%
same,Population Mitochondria Different-Phenotype (%),[6],100% and 53%
same,Population Mitotic Cells (%),[6],0% and 5%
same,Population Normal (%),[6],95% and 96%
same,Population Pyknosed Nuclei (%),[6],72% and 75%
same,Population Tubulin-Different-Phenotype (%),[6],75% and 96%
CCCNc1ccc2ncc(-c3ccncc3)n2n1,Population Apoptotic (%),[1],60% and 74%
same,Population Healthy Nuclei (%),[1],58% and 81%
same,Population Hoechst High Intensity Objects (%),[1],0%
same,Population Membrane Permeable-Phenotype (%),[1],11% and 2%
same,Population Mitochondria Different-Phenotype (%),[1],11% and 0%
same,Population Mitotic Cells (%),[1],40% and 25%
same,Population Normal (%),[1],100%
same,Population Pyknosed Nuclei (%),[1],17% and 14%
same,Population Tubulin-Different-Phenotype (%),[1],76% and 86%
same,Population Apoptotic (%),[2],81% and 78%
same,Population Healthy Nuclei (%),[2],35% and 57%
same,Population Hoechst High Intensity Objects (%),[2],0% and 1%
same,Population Membrane Permeable-Phenotype (%),[2],6% and 8%
same,Population Mitochondria Different-Phenotype (%),[2],6% and 3%
same,Population Mitotic Cells (%),[2],18% and 22%
same,Population Normal (%),[2],100% and 98%
same,Population Pyknosed Nuclei (%),[2],24% and 33%
same,Population Tubulin-Different-Phenotype (%),[2],68% and 60%
same,Population Apoptotic (%),[3],66% and 87%
same,Population Healthy Nuclei (%),[3],71% and 89%
same,Population Hoechst High Intensity Objects (%),[3],0%
same,Population Membrane Permeable-Phenotype (%),[3],10% and 3%
same,Population Mitochondria Different-Phenotype (%),[3],3% and 1%
same,Population Mitotic Cells (%),[3],33% and 12%
same,Population Normal (%),[3],100% and 99%
same,Population Pyknosed Nuclei (%),[3],7%
same,Population Tubulin-Different-Phenotype (%),[3],76% and 88%
same,Population Apoptotic (%),[4],78% and 90%
same,Population Healthy Nuclei (%),[4],26% and 53%
same,Population Hoechst High Intensity Objects (%),[4],0% and 2%
same,Population Membrane Permeable-Phenotype (%),[4],16% and 7%
same,Population Mitochondria Different-Phenotype (%),[4],8% and 7%
same,Population Mitotic Cells (%),[4],21% and 9%
same,Population Normal (%),[4],100% and 97%
same,Population Pyknosed Nuclei (%),[4],31% and 33%
same,Population Tubulin-Different-Phenotype (%),[4],66% and 69%
same,Population Apoptotic (%),[5],57% and 66%
same,Population Healthy Nuclei (%),[5],71% and 88%
same,Population Hoechst High Intensity Objects (%),[5],0%
same,Population Membrane Permeable-Phenotype (%),[5],6% and 3%
same,Population Mitochondria Different-Phenotype (%),[5],6% and 2%
same,Population Mitotic Cells (%),[5],42% and 33%
same,Population Normal (%),[5],100%
same,Population Pyknosed Nuclei (%),[5],11% and 7%
same,Population Tubulin-Different-Phenotype (%),[5],69% and 86%
same,Population Apoptotic (%),[6],81% and 78%
same,Population Healthy Nuclei (%),[6],23% and 37%
same,Population Hoechst High Intensity Objects (%),[6],0% and 1%
same,Population Mitochondria Different-Phenotype (%),[6],23% and 8%
same,Population Mitotic Cells (%),[6],18% and 21%
same,Population Normal (%),[6],100% and 98%
same,Population Pyknosed Nuclei (%),[6],29% and 51%
same,Population Tubulin-Different-Phenotype (%),[6],46% and 62%
